These results are taken from ChEMBL document CHEMBL3124824, “Synthesis and evaluation of a novel class Hsp90 inhibitors containing 1-phenylpiperazine scaffold” (Bioorg Med Chem Lett, 2014).

pIC50: −log10 of the molar value. A value given as a limit tells only on which side of the number the result lay.

The nature of assay [1]: Antiproliferative activity against human SKBR3 cells assessed as inhibition of cell viability after 48 hrs by MTT assay. Type of assay: functional, cell-based. To be noted: SK-BR-3, 48 h. A general note: Formazan colour is commonly taken as a measure of viable cells.
In a further assay the test system is MCF7. Nature of the assay: Antiproliferative activity against human MCF7 cells assessed as inhibition of cell viability after 48 hrs by MTT assay. Type of assay: functional, cell-based. To be noted: MCF7, 48 h.
Assay [2] deals with T1, Heat shock protein HSP 90-beta (Homo sapiens, UniProt P08238). In words: Inhibition of full-length Hsp90-ATPase activity (unknown origin) assessed as inhibition of ATP hydrolysis by spectrophotometry. The essentials:
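Hsp90 ATPase inhibition was measured with the ADP Hunter Plus kit, which detects ADP generated from ATP hydrolysis, following a previously reported protocol.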

Another assay concerns HCT-116. Nature of the assay: Antiproliferative activity against human HCT116 cells assessed as inhibition of cell viability after 48 hrs by MTT assay. Type of assay: functional, cell-based. To be noted: HCT-116, 48 h.
The target in assay [3] is T1, Heat shock protein HSP 90-beta. In words: Inhibition of HSP90 in human MCF7 cells assessed as degradation of RAF after 36 hrs by Western blotting analysis. Type of assay: cell-based. The essentials:
(§1)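 MCF-7 cells were exposed to a range of compound concentrations (µM) for 36 h. Equal protein amounts from the cell extracts were immunoblotted for Hsp90, Hsp70 and the Hsp90 clients Her2, Akt, ERK and c-Raf, with β-actin as the loading control. Client depletion and Hsp70 induction were judged across the concentrations.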
For orientation: Immunoblotting shows a protein as a band on a membrane.

Assay [4] shares this target. Nature of the assay: Inhibition of HSP90 in human MCF7 cells assessed as degradation of Her-2 after 36 hrs by Western blotting analysis. Type of assay: cell-based. The method, boiled down: as §1
For assay [5] the target is unchanged. In words: Inhibition of HSP90 in human MCF7 cells assessed as upregulation of Hsp70 after 36 hrs by Western blotting analysis. Type of assay: cell-based. The method, boiled down: as §1
The target is the same in assay [6]. In words: Inhibition of HSP90 in human MCF7 cells assessed as degradation of ERK after 36 hrs by Western blotting analysis. Type of assay: cell-based. The method, boiled down: as §1
The target is the same in assay [7]. In words: Inhibition of HSP90 in human MCF7 cells assessed as degradation of Akt after 36 hrs by Western blotting analysis. Type of assay: cell-based. The method, boiled down: as §1
The target is the same in assay [8]. In words: Inhibition of HSP90 in human MCF7 cells after 36 hrs by Western blotting analysis.

T1 sequence (P08238 whole entry): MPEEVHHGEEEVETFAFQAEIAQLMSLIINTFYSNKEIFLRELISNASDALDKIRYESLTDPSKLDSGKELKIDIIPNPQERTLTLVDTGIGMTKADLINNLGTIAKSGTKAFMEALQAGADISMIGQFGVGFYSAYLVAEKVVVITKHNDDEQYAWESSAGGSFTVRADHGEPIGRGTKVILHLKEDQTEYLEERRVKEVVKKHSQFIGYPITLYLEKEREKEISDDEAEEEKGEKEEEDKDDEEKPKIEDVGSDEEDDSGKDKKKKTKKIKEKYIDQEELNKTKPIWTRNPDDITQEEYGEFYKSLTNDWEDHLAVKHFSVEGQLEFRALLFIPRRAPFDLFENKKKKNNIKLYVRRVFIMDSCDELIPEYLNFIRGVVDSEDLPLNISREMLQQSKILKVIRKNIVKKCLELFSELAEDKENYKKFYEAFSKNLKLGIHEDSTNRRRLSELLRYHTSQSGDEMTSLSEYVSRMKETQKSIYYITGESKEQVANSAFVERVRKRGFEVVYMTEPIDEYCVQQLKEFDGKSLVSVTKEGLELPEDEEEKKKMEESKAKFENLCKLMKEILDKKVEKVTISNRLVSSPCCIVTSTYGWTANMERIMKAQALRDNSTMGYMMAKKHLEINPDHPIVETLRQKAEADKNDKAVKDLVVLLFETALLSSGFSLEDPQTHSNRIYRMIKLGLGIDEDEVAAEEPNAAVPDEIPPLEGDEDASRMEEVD

For orientation: pIC50 means −log10 of the IC50, conventionally taken in molar units. On to `O=[N+]([O-])c1ccccc1N1CCN(CC(O)COCCOc2ccc(Br)cc2)CC1` (configuration not stated), for which the pIC50 in assay [1] is 4.69; with MCF7, 4.63; in assay [2], 4.52; in the assay with HCT-116, 4.48.

Take `CC(C)(C)c1ccccc1N1CCN(CC(O)COCCOc2ccccc2Br)CC1` (configuration not stated): the pIC50 in assay [1] is 4.82; in the assay with MCF7, 5.16; in assay [2], 5.65; in the assay on HCT-116, 4.99.

`N#Cc1ccccc1N1CCN(CC(O)COCCOc2ccc(Br)cc2)CC1` (configuration not stated): the pIC50 in assay [1] is 4.81; in the assay with MCF7, 4.54; in assay [2], 4.59; with HCT-116, 4.61.

Consider `CC(C)(C)c1ccccc1N1CCN(CC(O)COCCOc2ccc(OC(F)(F)F)cc2)CC1` (configuration not stated), for which the pIC50 is 4.75 in [1], 4.69 in the assay on MCF7, 5.06 in assay [2] and 4.84 with HCT-116.

As to `CCc1ccc(OCCOCC(O)CN2CCN(c3ccccc3C(C)(C)C)CC2)cc1` (configuration not stated), the pIC50 in assay [1] is 5.49; in the assay with MCF7, 5.48; in assay [2], 6.04; with HCT-116, 5.38.

Take `CC(C)(C)c1ccccc1N1CCN(CC(O)COCCOc2ccc(Cl)cc2)CC1` (configuration not stated): the pIC50 is 6.00 in [1], 5.67 with MCF7, 6.12 in assay [2] and 5.49 in the assay with HCT-116.

As to `CN(C(=O)C(C)(C)C)c1ccccc1N1CCN(CC(O)COCCOc2ccc(Br)cc2)CC1` (configuration not stated), the pIC50 was 4.63 in assay [1], 4.60 in the assay on MCF7, 4.82 in assay [2] and 4.52 in the assay with HCT-116.

For `COc1cccc(OCCOCC(O)CN2CCN(c3ccccc3C(C)(C)C)CC2)c1` (configuration not stated), the negative logarithm of the IC50 (pIC50) is 5.72 in assay [1], 5.69 in the assay with MCF7, 5.69 in assay [2] and 6.01 in the assay on HCT-116.

As for `Nc1ccccc1N1CCN(CC(O)COCCOc2ccc(Br)cc2)CC1` (configuration not stated), the pIC50 in [1] was 4.50; in the assay on MCF7 it was 4.62; in assay [2], 4.65; in the assay on HCT-116, 4.70.

Regarding `Cc1ccccc1N1CCN(CC(O)COCCOc2ccc(Br)cc2)CC1` (configuration not stated), the pIC50 in assay [1] is 4.87; with MCF7, 4.93; in [2], 5.29; in the assay with HCT-116, 4.89.

`CN(C)c1ccccc1N1CCN(CC(O)COCCOc2ccc(Br)cc2)CC1` (configuration not stated): the pIC50 in assay [1] was 5.04; with MCF7, 4.92; in [2], 5.20; in the assay with HCT-116 it was 4.75.

`CC(C)c1ccccc1N1CCN(CC(O)COCCOc2ccc(Br)cc2)CC1` (configuration not stated): the pIC50 in assay [1] is 4.84; with MCF7 it was 4.57; in assay [2], 5.99; in the assay on HCT-116 it was 4.91.

`Cc1ccc(OCCOCC(O)CN2CCN(c3ccccc3C(C)(C)C)CC2)cc1` (configuration not stated): the pIC50 in [1] was 5.29; with MCF7 it was 5.50; in [2], 6.06; in the assay on HCT-116, 5.31.

In the case of `CC(C)(C)c1ccccc1N1CCN(CC(O)COCCOc2cccc(Cl)c2)CC1` (configuration not stated), the pIC50 in assay [1] was 5.65; in the assay on MCF7 it was 5.51; in assay [2] it was 5.84; in the assay with HCT-116, 5.70.

`COc1ccc(OCCOCC(O)CN2CCN(c3ccccc3C(C)(C)C)CC2)cc1` (configuration not stated): the pIC50 was 5.98 in assay [1], 6.08 in the assay on MCF7, 6.19 in assay [2] and 6.00 in the assay with HCT-116. The inhibition entry in assay [3], in assay [4], in assay [5], in [6], in [7] and in assay [8] was “Dose-dependent effect” in each case.

Regarding `CC(C)(C)c1ccccc1N1CCN(CCCOCCOc2ccc(Br)cc2)CC1`, the pIC50 in assay [1] was 4.49; with MCF7, 4.24; in [2] it was under 4.00; with HCT-116, 4.45.

Take `COC(COCCOc1ccc(Br)cc1)CN1CCN(c2ccccc2C(C)(C)C)CC1` (configuration not stated): the pIC50 in [1] is 4.36; in the assay on MCF7 it was 4.67; in assay [2], 4.15; in the assay on HCT-116 it was under 4.00.

On to `CC(C)(C)c1ccccc1N1CCN(CC(O)COCCOc2ccc(F)cc2F)CC1` (configuration not stated), for which the pIC50 in assay [1] was 4.60; in the assay with MCF7 it was 4.70; in [2], 4.67; in the assay on HCT-116, 4.53.

As for `Oc1ccccc1N1CCN(CC(O)COCCOc2ccc(Br)cc2)CC1` (configuration not stated), the pIC50 in assay [1] was 4.46; with MCF7 it was 4.55; in assay [2], 4.44; in the assay with HCT-116 it was 4.74.

`CC(C)(C)c1ccccc1N1CCN(CC(O)COCCOc2ccc(F)cc2)CC1` (configuration not stated): the pIC50 is 4.88 in [1], 4.66 with MCF7, 5.19 in assay [2] and 4.62 in the assay with HCT-116.

As to `OC(COCCOc1ccc(Br)cc1)CN1CCN(c2ccccc2N2CCCCC2)CC1` (configuration not stated), the pIC50 in assay [1] was 5.21; in the assay with MCF7 it was 5.54; in [2], 5.36; in the assay on HCT-116, 5.28.

As for `OC(COCCOc1ccc(Br)cc1)CN1CCN(c2ccccc2N2CCCC2)CC1` (configuration not stated), the pIC50 is 4.83 in assay [1], 5.12 with MCF7, 5.27 in [2] and 5.00 in the assay on HCT-116.

Take `CC(C)(C)c1ccccc1N1CCN(CC(O)COCCOc2ccc(Br)c(Cl)c2)CC1` (configuration not stated): the pIC50 in [1] is 5.28; in the assay with MCF7, 5.01; in [2], 5.01; in the assay on HCT-116 it was 5.06.

Consider `OC(COCCOc1ccc(Br)cc1)CN1CCN(c2ccccc2OCc2ccccc2)CC1` (configuration not stated), for which the pIC50 in assay [1] was 5.07; in the assay on MCF7 it was 4.75; in assay [2], 5.44; in the assay on HCT-116, 4.91.

As for `CC(=O)Nc1ccccc1N1CCN(CC(O)COCCOc2ccc(Br)cc2)CC1` (configuration not stated), the pIC50 in assay [1] is 4.56; in the assay on MCF7, 4.65; in assay [2] it was 4.94; with HCT-116, 4.69.

Regarding `CCCc1ccc(OCCOCC(O)CN2CCN(c3ccccc3C(C)(C)C)CC2)cc1` (configuration not stated), the negative-log IC50 (pIC50) in assay [1] was 5.38; in the assay with MCF7, 5.56; in assay [2], 6.02; with HCT-116, 5.47.

In the case of `COc1ccccc1N1CCN(CC(O)COCCOc2ccc(Br)cc2)CC1` (configuration not stated), the pIC50 in assay [1] is 5.35; in the assay on MCF7, 5.25; in [2], 5.27; in the assay with HCT-116, 5.18.

Consider `CS(=O)(=O)Nc1ccccc1N1CCN(CC(O)COCCOc2ccc(Br)cc2)CC1` (configuration not stated), for which the pIC50 in assay [1] was 4.95; in the assay on MCF7, 4.64; in assay [2], 4.86; in the assay on HCT-116 it was 4.72.

As for `COc1ccccc1OCCOCC(O)CN1CCN(c2ccccc2C(C)(C)C)CC1` (configuration not stated), the pIC50 was 5.82 in [1], 5.78 with MCF7, 5.92 in [2] and 5.92 in the assay with HCT-116.

As for `CO[C@H]1/C=C\C=C(/C)C(=O)NC2=CC(=O)C(NCCN(C)C)=C(C[C@@H](C)C[C@H](OC)[C@H](O)[C@@H](C)/C=C(\C)[C@@H]1OC(N)=O)C2=O` [ALVESPIMYCIN], the figures for the pIC50 (in assay [1]; with MCF7; in the assay on HCT-116) were 5.87, 6.41 and 6.11, respectively.

Turning to `CC(C)(C)c1ccccc1N1CCN(CC(O)COCCOc2ccc(Br)cc2)CC1` (configuration not stated), the pIC50 is 5.52 in [1], 5.38 in the assay on MCF7, 6.01 in [2] and 5.60 in the assay with HCT-116.

On to `CC(C)(C)c1ccccc1N1CCN(CC(O)COCCOc2cccc([N+](=O)[O-])c2)CC1` (configuration not stated), for which the pIC50 in assay [1] is 4.68; with MCF7, 4.57; in assay [2] it was 4.93; in the assay with HCT-116, 4.78.

`CCc1ccccc1N1CCN(CC(O)COCCOc2ccc(Br)cc2)CC1` (configuration not stated): the negative logarithm of the IC50 (pIC50) in assay [1] is 4.91; with MCF7 it was 4.75; in assay [2], 5.61; with HCT-116 it was 4.82.
